An excerpt weighted towards active compounds, which were near 2.2% of everything screened.
NR2E3 ag-1 – NR2E3 agonists in two-hybrid cells, primary screen, cell-based, luminescence, CHO-S, Gal4-NCOR/VP16-NR2E3; Photoreceptor-specific nuclear receptor (Homo sapiens), Q9Y5X4; luciferase; inhibition of corepressor binding, % at 3.98 µM; hit rate 0.35% among 360,000; AID 602229, 2012;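 active = inhibition above the mean of all tested compounds plus 3 SD, cut at about 70% in these data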;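 also: higher means lower luciferase signal from less NR2E3 corepressor binding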
Jurkat NFkB inh – inhibitors of induced NF-kB luciferase reporter, primary screen, TCR NF-kB activation inhibitor project, cell-based, luminescence, uHTS. Jurkat, PMA/ionomycin-induced NF-kB luciferase reporter. inhibition, % at 4 µM. hit rate 0.53% among 330,000. AID 435003, 2010; in the data active = inhibition above about 50%
miR122 inh – miR-122 Renilla sensor signal increase in Huh7, primary screen, miR-122 inhibitor project, cell-based, single point, plate reader | Huh7 miR-122 Renilla luciferase sensor, 48 h; neutral wells = 0, positive control = 100 | activation (reporter increase), % at 12.5 µM | hit rate 0.3% among 340,000;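 active = mean replicate activation score at least 90 and every replicate individually at or above 90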;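 also: higher luciferase means less miR-122 activity so hits act as miR-122 inhibitors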
697 NFkB inh – inhibitors of PMA/ionomycin-induced NF-kB reporter, 697 cells, primary screen, B-cell NF-kB inhibitor project, cell-based, luminescence, uHTS; inhibition, % at 4 µM; AID 435022, 2010; hit rate 0.33% among 330,000; 697 B-cell NF-kB luciferase reporter, 16 h; in the data active = inhibition above about 35%
NR2E3 ag-2 – inhibitors of NR2E3-RetCOR corepressor binding, primary screen, NR2E3 agonist project, biochemical, TR-FRET, GST-NR2E3, biotin-RetCOR; 1536-well; Photoreceptor-specific nuclear receptor (Homo sapiens), Q9Y5X4; hit rate 0.12% among 320,000; inhibition of corepressor binding, % at 4.78 µM;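 active = percent inhibition above the cutoff of mean plus 3 SD of all tested compounds, set per screening campaign, cut at about 20% in these data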
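Test system: GST-NR2E3 and biotin-RetCOR proteins | Quantity: 1.35 nM GST-tagged NR2E3 final | Medium: Tris pH 7.5 | Also added: 7 nM biotin-RetCOR | Dosing: Compound at 4.8 µM, single dose | Timing: 5 h at 4 °C | Detection: Time-resolved FRET | Read-out basis: Percent inhibition | Benchmarks: Biotin wells as high control, 0.6% DMSO wells as low control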
FGF22 binding – binders of human FGF22 protein, primary screen, FGF22 synaptogenesis inhibitor project, biophysical, thermal shift, single point | recombinant FGF22 thermal shift, SYPRO orange fluorescence; percent of sucrose octasulfate shift, DMSO zero | activity (Tm shift, normalised), % at 9.99 µM | hit rate 1.5% among 340,000;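 active = mean Tm shift, scaled 0 neutral to 100 positive control, at about 1.3% or above, every replicate too, limit read from the data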
Target sequence (Q9HCT0 whole entry, looked up): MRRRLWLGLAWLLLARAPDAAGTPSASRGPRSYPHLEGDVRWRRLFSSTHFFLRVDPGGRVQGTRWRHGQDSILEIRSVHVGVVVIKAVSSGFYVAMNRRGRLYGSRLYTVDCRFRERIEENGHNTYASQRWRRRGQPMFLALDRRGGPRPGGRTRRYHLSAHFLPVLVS
NR2E3 ag confirm – NR2E3 agonist confirmation in cells, cell-based, luminescence, CHO-S two-hybrid; CHO-S mammalian two-hybrid NR2E3-NCOR, luciferase luminescence; shares compounds with NR2E3 ag-1; hit rate 51% among 2,300; inhibition, % at 3.98 µM;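 active = average inhibition above a cutoff equal to the mean inhibition of all tested compounds plus one SD, cut at about 70% in these data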
GAL4-VP16 luc – GAL4-VP16 reporter modulators, confirmation, counter-screen for NR2E3 agonist project, cell-based, luminescence, CHO-S, high throughput; CHO-S GAL4-VP16 luciferase reporter; hit rate 29% among 2,300; shares compounds with NR2E3 ag-1; inhibition, % at 3.98 µM;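 active = mean inhibition above a cutoff equal to the average over all tested compounds plus one standard deviation, cut at about 70% in these data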;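 also: luciferase from a UAS reporter driven by GAL4-VP16 transactivation; higher means less reporter light so more repression of VP16 activity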
Numbers stand for hits; - = inactive; . = no result shown.

SMILES	NR2E3 ag-1	Jurkat NFkB inh	miR122 inh	697 NFkB inh	NR2E3 ag-2	FGF22 binding	NR2E3 ag confirm	GAL4-VP16 luc
CC(=O)c1ccc(OCc2cc(C(=O)N3CCC(Oc4ccccc4C)CC3)no2)cc1	-	-	.	-	-	-	.	.
COc1ccc(C#Cc2cnc3c(c2)C(=O)N([C@H](C)CO)C[C@H](C)[C@H](CN(C)Cc2ccncc2)O3)cc1OC	.	.	-	.	.	-	.	.
COc1ccc(C(=O)/C=C2\Sc3ccccc3N2C)cc1	-	-	-	-	-	-	.	.
O=C(Nc1ccccc1Cl)N1C[C@@H]2[C@H](c3ccccc31)[C@H](CO)N2Cc1ccccc1	.	.	-	.	.	-	.	.
CN(CCCS(=O)(=O)[O-])c1ccc(/C=C/c2ccc3ccccc3[n+]2C)cc1	-	-	-	-	.	-	.	.
C[C@@H]1CCCCO[C@H](CN(C)S(=O)(=O)c2ccc(Cl)cc2)[C@@H](C)CN([C@@H](C)CO)C(=O)c2cc(NC(=O)Nc3ccccc3)ccc2O1	.	.	-	.	.	-	.	.
NC(=O)Nc1cccc2ccccc12	-	-	.	-	-	.	.	.
CCCn1c(C)cc(C(=O)CN2C(=O)c3ccccc3S2(=O)=O)c1C	-	.	-	.	.	-	-	-
C[C@H](CO)N1C[C@H](C)[C@@H](CN(C)C(=O)C2CC2)Oc2cc(-c3ccc(F)cc3)ccc2S1(=O)=O	.	.	-	.	.	.	.	.
COc1cccc(-c2cnc3c(c2)C(=O)N([C@@H](C)CO)C[C@@H](C)[C@H](CN(C)Cc2ccc(F)cc2)O3)c1	.	.	-	.	.	-	.	.
COc1cccc2c1C(=O)c1c(O)c3c(c(O)c1C2=O)CC(O)(C(=O)CO)CC3OC1CC(N(C)C)C(O)C(C)O1 (centres undefined)	101	.	-	.	.	-	99	94
Cc1cc(C)cc(NC(=O)C2CCN(S(=O)(=O)c3ccc4c(c3)NC(=O)C(C)S4)CC2)c1 (centres undefined)	-	-	.	-	-	-	.	.
S=c1[nH]cnc2scc(-c3ccc(Br)cc3)c12	81	-	.	-	-	-	-	-
Cc1ccc2nc(-c3ccccn3)c(Nc3ccccc3C)n2c1	94	-	-	-	-	-	-	-
CC(=O)c1ccc(NC(=O)Nc2ccncc2)cc1	-	-	-	-	-	-	.	.
Nc1nonc1C(=O)NCCNCc1cc(Br)ccc1OCc1ccccc1F	-	-	-	-	-	.	-	-
Cc1csc2ncnc(N3CCN(C(=S)Nc4ccc(F)cc4F)CC3)c12	-	-	-	-	-	-	93	82
Fc1ccc2[nH]c3c(NCc4ccccc4)ncnc3c2c1	90	-	-	-	-	-	97	87
Cc1ccc(S(=O)(=O)N2[C@@H](c3ccc(Cl)c(Cl)c3)C(C(=O)O)=C[C@H]2C(C)(C)C)cc1	-	-	-	-	.	.	-	-
CCCC(=O)N1CCN(c2ccc(NC(=O)c3ccc([N+](=O)[O-])o3)cc2)CC1	-	.	.	.	.	-	-	-
CN(C)S(=O)(=O)c1ccc2nc(NC(=O)c3cccnc3)sc2c1	-	-	-	-	-	.	.	.

Bioassay records deposited in PubChem by several laboratories.
